Values after ≈ are worked out from the molar mass of the structure shown. Blank lines part the entries; values can stand above or below the molecule they belong to.
Assays:
[1] = Tmax in CD1 mouse brain at 10 mg/kg, sc by LC-MS/MS analysis; type: ADME, organism-based
[2] = Tmax in CD1 mouse plasma at 3 mg/kg, po as single dose by LC-MS/MS analysis; type: ADME, organism-based
[3] = AUClast in CD1 mouse brain at 10 mg/kg, po as single dose after 6 hrs by LC-MS/MS analysis; type: ADME, organism-based; design: time < 6 hr, dose 10 mg/kg, route oral
[4] = Tmax in CD1 mouse plasma at 10 mg/kg, po as single dose by LC-MS/MS analysis; type: ADME, organism-based
[5] = Cmax in CD1 mouse plasma at 3 mg/kg, sc after 0.083 to 6 hrs by LC-MS/MS analysis; type: ADME, organism-based; design: dose 3 mg/kg, route subcutaneous
[6] = AUClast in CD1 mouse liver at 3 mg/kg, po as single dose after 6 hrs by LC-MS/MS analysis; type: ADME, organism-based; design: dose 3 mg/kg, time < 6 hr, route oral
[7] = Cmax in CD1 mouse liver at 3 mg/kg, sc after 6 hrs by LC-MS/MS analysis; type: ADME, organism-based; design: dose 3 mg/kg, route subcutaneous
[8] = Ratio of drug level in brain to plasma in CD1 mouse at 10 mg/kg, sc by LC-MS/MS analysis; type: ADME, organism-based; details: read-out: BPR
[9] = Tmax in CD1 mouse plasma at 3 mg/kg, sc by LC-MS/MS analysis; type: ADME, organism-based
[10] = Cmax in CD1 mouse plasma at 10 mg/kg, sc after 0.083 to 6 hrs by LC-MS/MS analysis; type: ADME, organism-based; design: dose 10 mg/kg, route subcutaneous
[11] = target: Cytochrome P450 2D6 (Homo sapiens, UniProt P10635); assay: Inhibition of human recombinant CYP2D6 using AMMC as substrate incubated for 45 mins by fluorescence analysis in presence of NADPH; type: ADME
Sequence of Cytochrome P450 2D6 (P10635 whole entry): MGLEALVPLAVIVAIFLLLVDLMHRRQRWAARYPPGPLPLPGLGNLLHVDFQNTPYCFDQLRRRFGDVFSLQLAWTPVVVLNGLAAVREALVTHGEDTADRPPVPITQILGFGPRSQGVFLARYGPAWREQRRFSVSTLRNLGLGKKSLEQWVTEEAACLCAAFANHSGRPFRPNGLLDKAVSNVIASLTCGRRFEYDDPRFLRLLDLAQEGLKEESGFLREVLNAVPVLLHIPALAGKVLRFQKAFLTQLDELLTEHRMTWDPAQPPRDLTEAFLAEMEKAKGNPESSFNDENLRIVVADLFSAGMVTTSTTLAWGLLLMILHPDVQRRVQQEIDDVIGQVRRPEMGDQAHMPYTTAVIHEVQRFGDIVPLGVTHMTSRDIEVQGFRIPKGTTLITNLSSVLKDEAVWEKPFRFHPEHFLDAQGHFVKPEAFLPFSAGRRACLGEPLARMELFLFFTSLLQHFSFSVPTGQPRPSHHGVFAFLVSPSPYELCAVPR

[12] = Intrinsic clearance in rat liver microsomes at 1 uM by UPLC-MS analysis in presence of NADPH and UDPGA; type: ADME; details: read-out: CLH
[13] = target: T1, D(2) dopamine receptor (Homo sapiens, UniProt P14416); assay: Displacement of [3H]NMSP from human dopamine D2S receptor expressed in CHO cell membrane incubated for 1 hr by scintillation counting method; type: cell membranes
T1 sequence (P14416 whole entry): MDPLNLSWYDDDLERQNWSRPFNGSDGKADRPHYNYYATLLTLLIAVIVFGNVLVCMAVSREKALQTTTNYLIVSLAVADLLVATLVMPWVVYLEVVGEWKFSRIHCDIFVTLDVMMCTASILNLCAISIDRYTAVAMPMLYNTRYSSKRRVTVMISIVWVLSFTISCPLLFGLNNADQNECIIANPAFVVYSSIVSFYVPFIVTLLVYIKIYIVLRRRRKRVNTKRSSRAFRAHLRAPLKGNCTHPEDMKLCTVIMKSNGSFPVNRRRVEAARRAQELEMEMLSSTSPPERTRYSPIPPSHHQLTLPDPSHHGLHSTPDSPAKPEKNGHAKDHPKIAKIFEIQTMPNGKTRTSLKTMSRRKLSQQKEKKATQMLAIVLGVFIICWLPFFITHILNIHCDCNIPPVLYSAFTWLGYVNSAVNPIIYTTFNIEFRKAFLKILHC
Procedure, shortened: (§1)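 Competition binding: [3H]-LSD displacement for 5-HT6 and [3H]-NMSP displacement for D2. Eight compound concentrations, 5 × 10^-6 to 5 × 10^-13 M, each tested in triplicate. Affinity is reported as Ki.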

[14] = test system: Brain; assay: Cmax in CD1 mouse brain at 3 mg/kg, po as single dose after 6 hrs by LC-MS/MS analysis; type: ADME, organism-based; design: dose 3 mg/kg, route oral; details: in vivo, BLD = below limit of detection
[15] = AUClast in CD1 mouse plasma at 10 mg/kg, po as single dose after 0.083 to 6 hrs by LC-MS/MS analysis; type: ADME, organism-based; design: time upper 6 hr, time lower 0.083 hr, dose 10 mg/kg, route oral
[16] = Ratio of drug level in brain to plasma in CD1 mouse at 10 mg/kg, po as single dose by LC-MS/MS analysis; type: ADME, organism-based; details: read-out: BPR
[17] = Cmax in CD1 mouse plasma at 10 mg/kg, po as single dose after 0.083 to 6 hrs by LC-MS/MS analysis; type: ADME, organism-based; design: dose 10 mg/kg, route oral
[18] = AUClast in CD1 mouse plasma at 3 mg/kg, po as single dose after 0.083 to 6 hrs by LC-MS/MS analysis; type: ADME, organism-based; design: dose 3 mg/kg, time upper 6 hr, time lower 0.083 hr, route oral
[19] = Tmax in CD1 mouse brain at 10 mg/kg, po as single dose by LC-MS/MS analysis; type: ADME, organism-based
[20] = Passive permeability of compound after 4 hrs by sink-PAMPA assay; type: ADME; details: read-out: permeability
[21] = target: T2, 5-hydroxytryptamine receptor 6 (Homo sapiens, UniProt P50406); assay: Displacement of [3H]LSD from human 5HT6 receptor in HEK293 cell membrane incubated for 1 hr by scintillation counting method; type: cell membranes; procedure, shortened: as §1
T2 sequence (P50406 whole entry): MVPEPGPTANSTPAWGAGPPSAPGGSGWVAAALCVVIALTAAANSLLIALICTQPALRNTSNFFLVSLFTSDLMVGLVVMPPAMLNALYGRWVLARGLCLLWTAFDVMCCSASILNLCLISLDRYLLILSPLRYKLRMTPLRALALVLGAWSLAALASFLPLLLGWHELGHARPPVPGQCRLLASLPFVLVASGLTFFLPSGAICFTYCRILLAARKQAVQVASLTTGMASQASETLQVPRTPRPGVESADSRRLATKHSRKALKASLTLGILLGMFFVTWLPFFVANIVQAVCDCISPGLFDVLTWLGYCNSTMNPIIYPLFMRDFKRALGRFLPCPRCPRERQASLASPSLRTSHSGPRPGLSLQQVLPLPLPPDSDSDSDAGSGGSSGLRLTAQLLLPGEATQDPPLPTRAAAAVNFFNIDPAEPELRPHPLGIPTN

[22] = Intrinsic clearance in human liver microsomes at 1 uM by UPLC-MS analysis in presence of NADPH and UDPGA; type: ADME; details: read-out: CLH
[23] = Ratio of drug level in liver to plasma in CD1 mouse at 3 mg/kg, sc by LC-MS/MS analysis; type: ADME, organism-based
[24] = AUClast in CD1 mouse liver at 3 mg/kg, sc after 6 hrs by LC-MS/MS analysis; type: ADME, organism-based; design: time < 6 hr, dose 3 mg/kg, route subcutaneous
[25] = AUClast in CD1 mouse brain at 10 mg/kg, sc after 6 hrs by LC-MS/MS analysis; type: ADME, organism-based; design: dose 10 mg/kg, time < 6 hr, route subcutaneous
[26] = Cmax in CD1 mouse liver at 10 mg/kg, po as single dose after 6 hrs by LC-MS/MS analysis; type: ADME, organism-based; design: dose 10 mg/kg, route oral
[27] = Ratio of drug level in brain to plasma in CD1 mouse at 3 mg/kg, sc by LC-MS/MS analysis; type: ADME, organism-based; details: read-out: BPR
[28] = Cmax in CD1 mouse liver at 3 mg/kg, po as single dose after 6 hrs by LC-MS/MS analysis; type: ADME, organism-based; design: dose 3 mg/kg, route oral
[29] = AUClast in CD1 mouse liver at 10 mg/kg, sc after 6 hrs by LC-MS/MS analysis; type: ADME, organism-based; design: dose 10 mg/kg, time < 6 hr, route subcutaneous
[30] = Cmax in CD1 mouse brain at 3 mg/kg, sc after 6 hrs by LC-MS/MS analysis; type: ADME, organism-based; design: dose 3 mg/kg, route subcutaneous
[31] = Intrinsic clearance in mouse liver microsomes at 1 uM by UPLC-MS analysis in presence of NADPH and UDPGA; type: ADME; details: read-out: CLH
[32] = Tmax in CD1 mouse liver at 10 mg/kg, po as single dose by LC-MS/MS analysis; type: ADME, organism-based
[33] = test system: Brain; assay: Tmax in CD1 mouse brain at 3 mg/kg, po as single dose by LC-MS/MS analysis; type: ADME, organism-based; details: in vivo, BLD = below limit of detection
[34] = AUClast in CD1 mouse plasma at 3 mg/kg, sc after 0.083 to 6 hrs by LC-MS/MS analysis; type: ADME, organism-based; design: time lower 0.083 hr, dose 3 mg/kg, time upper 6 hr, route subcutaneous
[35] = Tmax in CD1 mouse plasma at 10 mg/kg, sc by LC-MS/MS analysis; type: ADME, organism-based
[36] = Tmax in CD1 mouse liver at 3 mg/kg, po as single dose by LC-MS/MS analysis; type: ADME, organism-based
[37] = Tmax in CD1 mouse liver at 10 mg/kg, sc by LC-MS/MS analysis; type: ADME, organism-based
[38] = Cmax in CD1 mouse brain at 10 mg/kg, sc after 6 hrs by LC-MS/MS analysis; type: ADME, organism-based; design: dose 10 mg/kg, route subcutaneous
[39] = Ratio of drug level in liver to plasma in CD1 mouse at 10 mg/kg, po as single dose by LC-MS/MS analysis; type: ADME, organism-based
[40] = Ratio of drug level in brain to plasma in CD1 mouse at 3 mg/kg, po as single dose by LC-MS/MS analysis; type: ADME, organism-based; details: BLD = below limit of detection
[41] = Cmax in CD1 mouse plasma at 3 mg/kg, po as single dose after 0.083 to 6 hrs by LC-MS/MS analysis; type: ADME, organism-based; design: dose 3 mg/kg, route oral
[42] = Cmax in CD1 mouse liver at 10 mg/kg, sc after 6 hrs by LC-MS/MS analysis; type: ADME, organism-based; design: dose 10 mg/kg, route subcutaneous
[43] = Cmax in CD1 mouse brain at 10 mg/kg, po as single dose after 6 hrs by LC-MS/MS analysis; type: ADME, organism-based; design: dose 10 mg/kg, route oral
[44] = Ratio of drug level in liver to plasma in CD1 mouse at 3 mg/kg, po as single dose by LC-MS/MS analysis; type: ADME, organism-based
[45] = AUClast in CD1 mouse plasma at 10 mg/kg, sc after 0.083 to 6 hrs by LC-MS/MS analysis; type: ADME, organism-based; design: time 0.083-6 hr, dose 10 mg/kg, route subcutaneous
[46] = Tmax in CD1 mouse brain at 3 mg/kg, sc by LC-MS/MS analysis; type: ADME, organism-based
[47] = target: Voltage-gated inwardly rectifying potassium channel KCNH2 (Homo sapiens, UniProt Q12809); assay: Inhibition of human ERG1 expressed in CHO cells by whole cell patch clamp electrophysiology method
Sequence of Voltage-gated inwardly rectifying potassium channel KCNH2 (Q12809 whole entry): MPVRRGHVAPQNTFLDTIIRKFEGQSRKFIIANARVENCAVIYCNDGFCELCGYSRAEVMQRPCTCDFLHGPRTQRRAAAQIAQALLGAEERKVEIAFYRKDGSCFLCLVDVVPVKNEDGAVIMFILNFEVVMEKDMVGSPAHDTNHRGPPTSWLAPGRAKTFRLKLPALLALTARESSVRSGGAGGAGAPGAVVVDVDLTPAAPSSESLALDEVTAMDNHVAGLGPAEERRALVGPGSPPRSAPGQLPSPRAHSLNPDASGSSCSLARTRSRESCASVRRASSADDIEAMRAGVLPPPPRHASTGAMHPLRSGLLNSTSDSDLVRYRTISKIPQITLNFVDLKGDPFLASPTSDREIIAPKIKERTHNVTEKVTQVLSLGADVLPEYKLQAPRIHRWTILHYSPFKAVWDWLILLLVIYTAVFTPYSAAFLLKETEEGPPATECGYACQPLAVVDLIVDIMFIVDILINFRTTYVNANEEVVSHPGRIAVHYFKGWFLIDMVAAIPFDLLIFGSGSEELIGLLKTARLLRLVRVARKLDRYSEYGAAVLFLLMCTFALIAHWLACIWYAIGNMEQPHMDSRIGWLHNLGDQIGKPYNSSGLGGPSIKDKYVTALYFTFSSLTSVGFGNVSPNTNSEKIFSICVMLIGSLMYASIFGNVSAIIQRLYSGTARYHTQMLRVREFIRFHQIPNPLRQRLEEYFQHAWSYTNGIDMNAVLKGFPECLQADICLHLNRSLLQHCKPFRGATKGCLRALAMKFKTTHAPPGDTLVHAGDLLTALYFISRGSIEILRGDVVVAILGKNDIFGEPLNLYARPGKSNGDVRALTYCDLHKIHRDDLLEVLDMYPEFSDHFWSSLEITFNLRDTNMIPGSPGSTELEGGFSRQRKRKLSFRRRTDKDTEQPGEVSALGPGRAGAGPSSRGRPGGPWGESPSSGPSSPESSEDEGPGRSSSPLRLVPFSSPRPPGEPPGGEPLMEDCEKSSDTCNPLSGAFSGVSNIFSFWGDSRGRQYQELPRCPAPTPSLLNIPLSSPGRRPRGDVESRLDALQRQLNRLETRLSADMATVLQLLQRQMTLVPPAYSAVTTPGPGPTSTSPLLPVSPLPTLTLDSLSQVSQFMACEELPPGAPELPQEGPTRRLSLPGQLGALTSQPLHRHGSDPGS

[48] = AUClast in CD1 mouse liver at 10 mg/kg, po as single dose after 6 hrs by LC-MS/MS analysis; type: ADME, organism-based; design: dose 10 mg/kg, time < 6 hr, route oral
[49] = Tmax in CD1 mouse liver at 3 mg/kg, sc by LC-MS/MS analysis; type: ADME, organism-based
[50] = AUClast in CD1 mouse brain at 3 mg/kg, sc after 6 hrs by LC-MS/MS analysis; type: ADME, organism-based; design: time < 6 hr, dose 3 mg/kg, route subcutaneous
[51] = target: Cytochrome P450 3A4 (Homo sapiens, UniProt P08684); assay: Inhibition of human recombinant CYP3A4 using 7-benzyloxy-trifluoromethylcoumarin as substrate incubated for 30 mins by fluorescence analysis in presence of NADPH; type: ADME
Sequence of Cytochrome P450 3A4 (P08684 whole entry): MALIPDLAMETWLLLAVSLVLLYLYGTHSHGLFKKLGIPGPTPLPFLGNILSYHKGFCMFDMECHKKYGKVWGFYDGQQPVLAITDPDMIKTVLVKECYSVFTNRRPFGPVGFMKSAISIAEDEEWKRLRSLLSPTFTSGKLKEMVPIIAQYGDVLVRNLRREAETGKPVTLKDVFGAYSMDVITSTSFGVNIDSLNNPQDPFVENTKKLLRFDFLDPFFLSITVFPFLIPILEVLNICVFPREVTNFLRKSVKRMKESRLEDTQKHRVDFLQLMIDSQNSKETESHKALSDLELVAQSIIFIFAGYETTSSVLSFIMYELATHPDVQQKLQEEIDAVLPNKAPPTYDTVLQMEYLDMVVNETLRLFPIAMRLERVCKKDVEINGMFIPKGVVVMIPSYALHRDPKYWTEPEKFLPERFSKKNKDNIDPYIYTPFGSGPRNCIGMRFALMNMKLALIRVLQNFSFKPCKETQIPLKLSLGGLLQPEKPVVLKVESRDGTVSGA

[52] = Ratio of drug level in liver to plasma in CD1 mouse at 10 mg/kg, sc by LC-MS/MS analysis; type: ADME, organism-based
[53] = Kinetic solubility in sorensen buffer at pH 7.4 incubated for 1 hr by UV-Visible spectrophotometry; type: physicochemical; details: read-out: Kinetic_solubility
[54] = target: 5-hydroxytryptamine receptor 1B (Rattus norvegicus) (UniProt P28564); assay: Displacement of [125I]CYP from 5HT1B receptor in rat cerebral cortex at 1 uM incubated for 120 mins by scintillation counting method relative to control; type: tissue-based
Sequence of 5-hydroxytryptamine receptor 1B (Rattus norvegicus) (P28564 whole entry): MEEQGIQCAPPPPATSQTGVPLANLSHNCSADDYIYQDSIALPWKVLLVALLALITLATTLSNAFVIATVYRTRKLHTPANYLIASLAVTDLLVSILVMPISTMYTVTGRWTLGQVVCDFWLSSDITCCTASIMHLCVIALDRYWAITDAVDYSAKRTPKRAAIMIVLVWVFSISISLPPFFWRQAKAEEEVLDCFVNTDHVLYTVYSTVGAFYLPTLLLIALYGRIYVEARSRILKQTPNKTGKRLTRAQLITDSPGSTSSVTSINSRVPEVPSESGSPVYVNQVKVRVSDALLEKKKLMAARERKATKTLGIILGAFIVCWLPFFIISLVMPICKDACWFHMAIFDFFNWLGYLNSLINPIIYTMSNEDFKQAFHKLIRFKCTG
Procedure, shortened: (§2)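 Tested at a single concentration in a contract panel of 106 neurotransmitter receptors, transporters and ion channels. Read-out is percent radioligand displacement.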

[55] = target: T2, 5-hydroxytryptamine receptor 6; assay: Displacement of [3H]LSD from human recombinant 5HT6 receptor expressed in CHO cells at 1 uM incubated for 120 mins by scintillation counting method relative to control; type: cell-based
Procedure, shortened: (§3)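 Single-point screen at 1 µM (final) within a 106-target panel of neurotransmitter receptors, transporters and ion channels. Read-out is % radioligand displacement.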

[56] = target: T1, D(2) dopamine receptor; assay: Displacement of [3H]methyl-spiperone from human recombinant dopamine D2S receptor expressed in HEK293 cells at 1 uM incubated for 60 mins by scintillation counting method relative to control; type: cell-based; procedure, shortened: as §3
[57] = target: D(3) dopamine receptor (Homo sapiens) (UniProt P35462); assay: Displacement of [3H]methyl-spiperone from human recombinant dopamine D3 receptor expressed in CHO cells at 1 uM incubated for 60 mins by scintillation counting method relative to control; type: cell-based; procedure, shortened: as §2
Sequence of D(3) dopamine receptor (Homo sapiens) (P35462 whole entry): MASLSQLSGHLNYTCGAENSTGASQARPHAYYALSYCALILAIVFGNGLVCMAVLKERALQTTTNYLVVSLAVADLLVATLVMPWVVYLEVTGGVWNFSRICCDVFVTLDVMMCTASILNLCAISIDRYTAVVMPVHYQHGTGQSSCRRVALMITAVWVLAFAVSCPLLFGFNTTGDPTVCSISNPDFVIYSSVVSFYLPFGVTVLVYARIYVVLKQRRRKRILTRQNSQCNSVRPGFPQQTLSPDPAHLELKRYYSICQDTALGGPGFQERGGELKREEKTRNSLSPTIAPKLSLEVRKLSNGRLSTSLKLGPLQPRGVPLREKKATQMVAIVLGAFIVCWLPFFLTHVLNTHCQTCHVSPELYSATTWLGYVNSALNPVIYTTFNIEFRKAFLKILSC

Tmax [1]: 6 h | Tmax [2]: 1 h | AUC(0-t) at 6 h [3]: 134 ng·h/mL | Tmax [4]: 6 h | Cmax [5]: 18 ng/mL | AUC(0-t) at 6 h [6]: 260 ng·h/mL | Cmax [7]: 43 ng/mL | Kp [8]: 0.8 | Tmax [9]: 1 h | Cmax [10]: 44 ng/mL | IC50 [11]: 3300 nM | microsomal CLint at 1 µM [12]: 55 µL/min/mg | Ki [13]: 367 nM | Cmax [14]: BLD | AUC(0-t) [15]: 97 ng·h/mL | Kp [16]: 1.4 | Cmax [17]: 17 ng/mL | AUC(0-t) [18]: 13 ng·h/mL | Tmax [19]: 6 h | Papp at 4 h [20]: 53.7 ×10⁻⁶ cm/s | Ki [21]: 4 nM | microsomal CLint at 1 µM [22]: 20 µL/min/mg | Kp [23]: 2.7 | AUC(0-t) at 6 h [24]: 241 ng·h/mL | AUC(0-t) at 6 h [25]: 161 ng·h/mL | Cmax [26]: 740 ng/mL | Kp [27]: 0.9 | Cmax [28]: 110 ng/mL | AUC(0-t) at 6 h [29]: 687 ng·h/mL | Cmax [30]: 16 ng/mL | microsomal CLint at 1 µM [31]: 63 µL/min/mg | Tmax [32]: 0.5 h | Tmax [33]: BLD | AUC(0-t) [34]: 90 ng·h/mL | Tmax [35]: 1 h | Tmax [36]: 0.25 h | Tmax [37]: 1 h | Cmax [38]: 36 ng/mL | Kp [39]: 30.7 | BPR [40]: BLD | Cmax [41]: 3 ng/mL | Cmax [42]: 142 ng/mL | Cmax [43]: 26 ng/mL | Kp [44]: 19.5 | AUC(0-t) [45]: 208 ng·h/mL | Tmax [46]: 6 h | AUC(0-t) at 6 h [48]: 2970 ng·h/mL | Tmax [49]: 1 h | AUC(0-t) at 6 h [50]: 79 ng·h/mL | IC50 [51]: 1100 nM | Kp [52]: 3.3 | solubility kinetic at 1 h [53]: 8 µg/mL (≈ 16.6 µM)
SMILES: CC(C)CS(=O)(=O)n1ccc2c(-c3ccc(C(F)(F)F)cc3)cc(N3CCN(C)CC3)nc21
IC50 [47]: 2100 nM

inhibition [54]: 72% | IC50 [11]: > 10000 nM | Ki [13]: 1700 nM | inhibition [55]: 100% | Papp at 4 h [20]: 92 ×10⁻⁶ cm/s | Ki [21]: 3 nM | inhibition [56]: 60% | inhibition [57]: 94% | IC50 [51]: < 1100 nM
SMILES: CC(C)CS(=O)(=O)n1ccc2c(-c3ccc(C(F)(F)F)cc3)cc(N3CCNCC3)nc21
